Data from ChEMBL document CHEMBL1122491, “Synthesis and biological activity of 5-(trifluoromethyl)- and 5-(pentafluoroethyl)pyrimidine nucleoside analogues” (J Med Chem, 1983).

How the values were obtained:
[1] = system: Human alphaherpesvirus 1; test: In vitro percent inhibition of replication of HSV-1 cells at 100 uM concentration; format: functional; conditions: Human alphaherpesvirus 1, HSV-1
Summary of the method: (§1)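 Confluent Vero monolayers in Dulbecco's medium + 10% fetal calf serum were infected with HSV-1 strain CL-101 at MOI 10. After 1 h adsorption at 37 °C, the inoculum was removed and the cells washed with PBS. Compound in serum-containing medium was added for 40 h at 37 °C. Virus released by one freeze-thaw was titred by plaque assay on Vero cells. Percent inhibition was pfu relative to drug-free cultures. ED50 came from dose-response curves of at least two independent experiments.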

[2] = system: Human alphaherpesvirus 1; test: Concentration required to inhibit replication of HSV-1 cell by 50%; format: functional; conditions: Human alphaherpesvirus 1, HSV-1; read-out: ED50 (the source's name); summary of the method: as §1
[3] = system: L1210; test: In vitro percent inhibition of replication of L1210 cells at 100 uM concentration; format: functional; conditions: Mus musculus
Summary of the method: (§2)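 Mouse L1210 and S-180 suspension cultures were kept in Fischer's medium + 10% horse serum at 37 °C, 5% CO2. Exponentially growing cells at 2 × 10⁴ cells/mL were given compound. The increase in cell number versus drug-free control was counted after 24, 48 and 72 h. ED50 came from dose-response curves of at least two independent experiments.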

[4] = In vitro percent inhibition of replication of S-180 cells at 100 uM concentration; format: functional; conditions: Mus musculus; summary of the method: as §2
[5] = system: Human alphaherpesvirus 1; test: In vitro percent inhibition of replication of HSV-1 cells at 20 uM concentration; format: functional; conditions: Human alphaherpesvirus 1, HSV-1; summary of the method: as §1
[6] = system: Human alphaherpesvirus 1; test: In vitro percent inhibition of replication of HSV-1 cells at 40 uM concentration; format: functional; conditions: Human alphaherpesvirus 1, HSV-1; summary of the method: as §1
[7] = system: Human alphaherpesvirus 1; test: In vitro percent inhibition of replication of HSV-1 cells at 80 uM concentration; format: functional; conditions: Human alphaherpesvirus 1, HSV-1; summary of the method: as §1
[8] = system: L1210; test: Concentration required to inhibit replication of L1210 cell by 50%; format: functional; conditions: Mus musculus, read-out: ED50 (the source's name); summary of the method: as §2
[9] = system: L1210; test: In vitro percent inhibition of replication of L1210 cells at 25 uM concentration; format: functional; conditions: Mus musculus; summary of the method: as §2
[10] = system: L1210; test: In vitro percent inhibition of replication of L1210 cells at 50 uM concentration; format: functional; conditions: Mus musculus; summary of the method: as §2
[11] = Concentration required to inhibit replication of S-180 cell by 50%; format: functional; conditions: Mus musculus, read-out: ED50 (the source's name); summary of the method: as §2
[12] = In vitro percent inhibition of replication of S-180 cells at 25 uM concentration; format: functional; conditions: Mus musculus; summary of the method: as §2
[13] = In vitro percent inhibition of replication of S-180 cells at 50 uM concentration; format: functional; conditions: Mus musculus; summary of the method: as §2
[14] = system: Vero; test: Concentration required to inhibit replication of vero cell by 50%; format: functional; conditions: Chlorocebus sabaeus, read-out: ED50 (the source's name)
Summary of the method: (§3)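 Uninfected Vero cells were seeded at 0.1 confluency in Dulbecco's medium + 10% fetal calf serum and grown 1 day at 37 °C, 5% CO2. Compound was then added in growth medium. Cells were detached with 0.125% trypsin/0.02% EDTA for 15 min at 37 °C, dispersed by pipetting, stained with Trypan blue and counted by hemocytometer. ED50 came from dose-response curves of at least two independent experiments.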

[15] = system: Vero; test: In vitro percent inhibition of replication of vero cells at 100 uM concentration; format: functional; conditions: Chlorocebus sabaeus; summary of the method: as §3
[16] = system: Vero; test: In vitro percent inhibition of replication of vero cells at 25 uM concentration; format: functional; conditions: Chlorocebus sabaeus; summary of the method: as §3
[17] = system: Vero; test: In vitro percent inhibition of replication of vero cells at 5 uM concentration; format: functional; conditions: Chlorocebus sabaeus; summary of the method: as §3
[18] = system: Vero; test: In vitro percent inhibition of replication of vero cells at 50 uM concentration; format: functional; conditions: Chlorocebus sabaeus; summary of the method: as §3
[19] = Therapeutic index was determined as the ratio fo ED50(vero)/ ED50(HSV-1); conditions: monkey, Vero cells
Summary of the method: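 Ratio of ED50 for uninfected Vero cell replication (cell counts after compound exposure) to ED50 for HSV-1 yield in Vero cells (plaque titration after 40 h infection at MOI 10). Both ED50 values were estimated from dose-response curves of at least two independent experiments.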

[20] = system: Human alphaherpesvirus 1; test: In vitro percent inhibition of replication of HSV-1 cells at 10 uM concentration; format: functional; conditions: Human alphaherpesvirus 1, HSV-1; summary of the method: as §1
[21] = system: Human alphaherpesvirus 1; test: In vitro percent inhibition of replication of HSV-1 cells at 5 uM concentration; format: functional; conditions: Human alphaherpesvirus 1, HSV-1; summary of the method: as §1
[22] = system: Human alphaherpesvirus 1; test: In vitro percent inhibition of replication of HSV-1 cells at 1.25 uM concentration; format: functional; conditions: Human alphaherpesvirus 1, HSV-1; summary of the method: as §1
[23] = system: Human alphaherpesvirus 1; test: In vitro percent inhibition of replication of HSV-1 cells at 12.5 uM concentration; format: functional; conditions: Human alphaherpesvirus 1, HSV-1; summary of the method: as §1
[24] = system: L1210; test: In vitro percent inhibition of replication of L1210 cells at 12.5 uM concentration; format: functional; conditions: Mus musculus; summary of the method: as §2
[25] = In vitro percent inhibition of replication of S-180 cells at 12.5 uM concentration; format: functional; conditions: Mus musculus; summary of the method: as §2
[26] = system: Human alphaherpesvirus 1; test: In vitro percent inhibition of replication of HSV-1 cells at 50 uM concentration; format: functional; conditions: Human alphaherpesvirus 1, HSV-1; summary of the method: as §1
[27] = system: L1210; test: In vitro percent inhibition of replication of L1210 cells at 200 uM concentration; format: functional; conditions: Mus musculus; summary of the method: as §2
[28] = system: L1210; test: In vitro percent inhibition of replication of L1210 cells at 400 uM concentration; format: functional; conditions: Mus musculus; summary of the method: as §2
[29] = In vitro percent inhibition of replication of S-180 cells at 200 uM concentration; format: functional; conditions: Mus musculus; summary of the method: as §2
[30] = system: Vero; test: In vitro percent inhibition of replication of vero cells at 200 uM concentration; format: functional; conditions: Chlorocebus sabaeus; summary of the method: as §3
[31] = system: Vero; test: In vitro percent inhibition of replication of vero cells at 400 uM concentration; format: functional; conditions: Chlorocebus sabaeus; summary of the method: as §3
[32] = system: Vero; test: In vitro percent inhibition of replication of vero cells at 1 uM concentration; format: functional; conditions: Chlorocebus sabaeus; summary of the method: as §3
[33] = system: Vero; test: In vitro percent inhibition of replication of vero cells at 10 uM concentration; format: functional; conditions: Chlorocebus sabaeus; summary of the method: as §3
[34] = In vitro percent inhibition of replication of S-180 cells at 0.1 uM concentration; format: functional; conditions: Mus musculus; summary of the method: as §2

SMILES	EC50 [2] [µM]	EC50 [8] [µM]	EC50 [11] [µM]	inhibition at 100 µM [1] [%]	inhibition at 100 µM [3] [%]	inhibition at 100 µM [4] [%]	inhibition at 25 µM [9] [%]	inhibition at 50 µM [10] [%]	inhibition at 25 µM [12] [%]	inhibition at 50 µM [13] [%]	EC50 [14] [µM]	inhibition at 100 µM [15] [%]	inhibition at 50 µM [18] [%]	selectivity ratio [19]	inhibition at 10 µM [20] [%]	also measured
O=c1[nH]c(=O)n(C2O[C@H](CO)[C@@H](O)[C@@H]2O)cc1C(F)(F)F (stereo partly drawn)	5	70	65	99	66	59	19	33	41	46	320	4	0	64	74	inhibition at 50 µM [26]: 88%; inhibition at 200 µM [27]: 84%; inhibition at 400 µM [28]: 87%; inhibition at 200 µM [29]: 71%; inhibition at 200 µM [30]: 14%; inhibition at 400 µM [31]: 66%
O=c1[nH]c(=O)n([C@H]2C[C@H](O)[C@@H](CO)O2)cc1C(F)(F)F [TRIFLURIDINE]	–	–	–	–	–	–	–	–	–	–	–	–	–	–	–	inhibition at 1 µM [32]: 63%; inhibition at 10 µM [33]: 100%; inhibition at 0.1 µM [34]: 100%

Further lines, with some results ahead:

EC50 [2] [µM]	EC50 [8] [µM]	EC50 [11] [µM]	SMILES	inhibition at 100 µM [1] [%]	inhibition at 100 µM [3] [%]	inhibition at 100 µM [4] [%]	inhibition at 25 µM [9] [%]	inhibition at 50 µM [10] [%]	inhibition at 25 µM [12] [%]	inhibition at 50 µM [13] [%]	EC50 [14] [µM]	inhibition at 100 µM [15] [%]	inhibition at 50 µM [18] [%]	selectivity ratio [19]	inhibition at 10 µM [20] [%]	also measured
> 400	–	–	O=c1[nH]c(=O)n(C2C[C@@H](O)[C@@H](CO)O2)cc1C(F)(F)C(F)(F)F (stereo partly drawn)	15	17	28	–	–	–	–	–	–	–	–	–	–
7	45	25	CC(=O)OC[C@H]1OC(n2cc(C(F)(F)F)c(=O)[nH]c2=O)[C@H](OC(C)=O)[C@H]1OC(C)=O (stereo partly drawn)	–	95	95	13	58	47	60	45	100	57	6.4	61	inhibition at 20 µM [5]: 92%; inhibition at 40 µM [6]: 97%; inhibition at 80 µM [7]: 98%; inhibition at 25 µM [16]: 8%; inhibition at 5 µM [17]: 0%; inhibition at 5 µM [21]: 17%
12.5	–	–	CC(=O)OC[C@H]1OC(n2cc(C(F)(F)C(F)(F)F)c(=O)[nH]c2=O)C[C@H]1OC(C)=O (stereo partly drawn)	–	–	–	–	–	–	–	–	–	–	–	–	inhibition at 1.25 µM [22]: 26%; inhibition at 12.5 µM [23]: 51%; inhibition at 12.5 µM [24]: 14%; inhibition at 12.5 µM [25]: 37%
